The source of these data is ChEMBL document CHEMBL3272226, “Synthesis and dopaminergic activity of (+/-)-, (+)-, and (-)-2-dipropylamino-5-hydroxy-1,2,3,4-tetrahydronaphthalene” (1976).

Assay [1] has as its system Canis familiaris. Kind of assay: Dopaminergic activity in dog assessed as induction of emesis administered intramuscularly measured up to 20 hrs. It is filed as functional, Canis lupus familiaris. Particulars: for minimal effective dose: Canis lupus familiaris, im, 20 h, read-out: MED. The essentials:
(§1)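 Dogs, three to five per dose, given im injection of test solutions (HCl or HI salts dissolved in saline, doses as free base); minimum emetic dose determined.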

The subject of assay [2] is Rattus norvegicus. Nature of the assay: Dopaminergic activity in sc dosed Sprague-Dawley rat assessed as induction of stereotyped behavior administered for 30 to 50 mins. It is filed as functional. The note with it: for minimal effective dose: Rattus norvegicus, Sprague-Dawley, sc, read-out: MED. The essentials: (§2)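 Sprague-Dawley male rats, three per dose, dosed sc with HCl or HI salts in saline (doses as free base); minimum dose inducing stereotyped behavior lasting 30-50 min determined.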

In assay [3] the test system is Canis familiaris. Kind of assay: Dopaminergic activity in (+)-6-(dipropylamino)-5,6,7,8-tetrahydronaphthalen-1-ol-pretreated dog assessed as induction of emesis administered intramuscularly measured up to 20 hrs. Format: functional, organism-based. Particulars: Canis lupus familiaris. The essentials: as §1
The test system of assay [4] is Rattus norvegicus. Kind of assay: Dopaminergic activity in (+)-6-(dipropylamino)-5,6,7,8-tetrahydronaphthalen-1-ol-pretreated sc dosed Sprague-Dawley rat assessed as induction of stereotyped behavior administered for 30 to 50 mins. It is filed as functional, organism-based. An outline of the steps: as §2

Activity calls are given as the source filed them. The calls are words filed in the database; no cut-off is given here. Some results are limits rather than exact numbers.

`CCCN(CCC)C1CCc2c(O)cccc2C1` (single isomer, unassigned; (-)) [5-OH-DPAT]: the MED is 0.002 mg/kg in assay [1] and 0.05 mg/kg in assay [2].
Turning to `CCCN(CCC)C1CCc2ccc(O)cc2C1` (racemic), the minimal effective dose was found to be 0.013 mg/kg in assay [1] and 23 mg/kg in assay [2].
Regarding `CCCN(CCC)C1CCc2c(O)cccc2C1` (racemic) [5-OH-DPAT], the results for the MED in assay [1] and in assay [2] were 0.004 mg/kg and 0.09 mg/kg, respectively.
In the case of `CN1CCc2cccc3c2[C@H]1Cc1ccc(O)c(O)c1-3`, the result in assay [3] and in assay [4] was Active.
For `CCCN(CCC)C1CCc2cc(O)ccc2C1` (racemic), the minimal effective dose in assay [1] was determined as 0.036 mg/kg; in assay [2] it was 13 mg/kg.
For the compound `CCCN(CCC)C1CCc2c(O)cccc2C1` (single isomer, unassigned; (-)), the result in assay [3] and in assay [4] was Active.
Consider `CCCN(CCC)C1CCc2c(O)cccc2C1` (single isomer, unassigned; (+)) [5-OH-DPAT], for which the MED was greater than 0.08 mg/kg in assay [1] and greater than 1.8 mg/kg in assay [2].
